Results of several laboratories.
Lines come from different studies, so protocols differ.
Medium: plasma

SMILES | test system | conditions | Cmax
CC(=O)O[C@@H]1CC[C@@]2(C)[C@@H](CC[C@]3(C)[C@@H]2C(=O)C=C2[C@@H]4[C@@H](C)[C@H](C)CC[C@]4(C)CC[C@]23C)[C@@]1(C)C(=O)O | female Wistar rat | oral, 1 mg/kg, single dose | 3360 ng/mL
C[C@@]12C[C@@]3(O)O[C@@H](O1)[C@]1(COC(=O)c4ccccc4)[C@H]3C[C@@]12O[C@@H]1O[C@H](CO)[C@@H](O)[C@H](O)[C@H]1O | male Sprague-Dawley rat | oral, 80 mg/kg | 1.13 ng/mL
CCCCC(=O)Nc1ccc(-c2ccc3ncn(CCC)c(=O)c3c2)cn1 | male rat | intravenous, 2.5 mg/kg | 3090 ng/mL
O=C1CCC(N2Cc3cc(C4CCN(Cc5ccccc5)CC4)ccc3C2=O)C(=O)N1 (stereo not shown) | male Sprague-Dawley rat | intravenous, 1 mg/kg | 113 ng/mL
CC[C@H](C)[C@H](NC(=O)[C@@H]1CCCN1C(=O)CNC(=O)[C@H](Cc1ccccc1)NC(=O)[C@H](CC(N)=O)NC(=O)[C@H](CC(N)=O)NC(=O)[C@H](CO)NC(=O)[C@H](CO)NC(=O)[C@H](Cc1c[nH]cn1)NC(=O)[C@H](CCCNC(=N)N)NC(=O)[C@H](CC(C)C)NC(=O)[C@H](Cc1ccccc1)NC(=O)[C@H](CCC(=O)O)NC(=O)[C@H](C)NC(=O)[C@H](CC(C)C)NC(=O)[C@H](CCCNC(=N)N)NC(=O)[C@H](CCC(N)=O)NC(=O)[C@@H](NC(=O)[C@H](C)NC(=O)[C@@H]1CSSC[C@H](NC(=O)[C@H](CCCCN)NC(=O)CC[C@H](NC(=O)CCCCCCCCCCCCCCCCCCC(=O)O)C(=O)O)C(=O)N[C@@H](CC(N)=O)C(=O)N[C@@H]([C@@H](C)O)C(=O)N[C@@H](C)C(=O)N[C@@H]([C@@H](C)O)C(=O)N1)[C@@H](C)O)C(=O)N[C@@H](CC(C)C)C(=O)N1CCC[C@H]1C(=O)N1CCC[C@H]1C(=O)N[C@H](C(=O)N[C@@H](CC(N)=O)C(=O)N[C@H](C(=O)NCC(=O)N[C@@H](CO)C(=O)N[C@@H](CC(N)=O)C(=O)N[C@H](C(=O)N1CCC[C@H]1C(N)=O)[C@@H](C)O)C(C)C)[C@@H](C)O | male Sprague-Dawley rat | subcutaneous, 30 nmol/kg, single dose | 98.8 nM
C=CC(=O)N1CCC[C@@H](n2nc(-c3ccc(Oc4ccccc4)cc3)c3c(N)ncnc32)C1 | rat | oral, 40 mg/kg | 84.4 ng/mL
CC[C@@H]([C@H](C)O)n1ncn(-c2ccc(N3CCN(c4ccc(OC[C@@H]5CO[C@@](Cn6cncn6)(c6ccc(F)cc6F)C5)cc4)CC3)cc2)c1=O | Sprague-Dawley rat | oral, 40 mg/kg | 703 ng/mL
COc1ccc(N(Cc2csc(-c3ccccc3)n2)C(=O)CCCCCC(=O)NO)cc1 | female Sprague-Dawley rat | intravenous, 5 mg/kg | 150 ng/mL
C[C@H]1[C@@H](O)O[C@@H]2O[C@@]3(C)CC[C@H]4[C@H](C)CC[C@@H]1[C@@]24OO3 | male Sprague-Dawley rat | oral, 10 mg/kg | 169 ng/mL
COc1nc(-c2cccc(-c3ccccc3)c2C)ccc1CNCCNC(=O)CCCCCCCCCCC(=O)N1CCN(CCNC(=O)c2cc3c(=O)n4cccc(C)c4nc3n(CCc3cccs3)c2=N)CC1 | male Sprague-Dawley rat | intravenous, 2 mg/kg | 1800 ng/mL
C[C@H]1Oc2cc(cnc2N)-c2c(nn(C)c2C#N)CN(C)C(=O)c2ccc(F)cc21 | male Sprague-Dawley rat | oral, 10 mg/kg, single dose | 468 ng/mL
CCN(CC)Cc1ccc2cc(COC(=O)Nc3ccc(C(=O)NO)cc3)ccc2c1 | male Sprague-Dawley rat | oral, 10 mg/kg | 2650 ng/mL
[2H]C([2H])([2H])NC(=O)c1cc(Oc2ccc(NC(=O)Nc3ccc(Cl)c(C(F)(F)F)c3)cc2)ccn1 | rat | oral, 40 mg/kg, single dose | 7420 ng/mL
COc1cc(-c2cc(C(C)=O)n3ccccc23)c(OC)cc1Cn1ccnc1 | male Sprague-Dawley rat | intravenous, 5 mg/kg | 4120 ng/mL
CCCc1nc2c(C)cc(-c3nc4ccccc4n3C)cc2n1Cc1ccc(-c2ccccc2C(=O)O)cc1 | male Sprague-Dawley rat | oral, 8 mg/kg, single dose | 136 ng/mL
CONC(=O)c1cccc2c1cc(C)n2-c1nc2c(c(NCc3ccccc3)n1)CCCN2 | male Sprague-Dawley rat | oral, 10 mg/kg, single dose | 23.4 ng/mL
